In ChEMBL document CHEMBL4689842, “EUbOPEN Chemogenomics Library wave 1” (2021):

Tested on: U2OS
Assay: Multiplex assay against U2OS
Assay type: toxicity, cell-based
Details: human
Method in brief: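 Live cells carried four stains from seeding: Hoechst33342, BioTracker Green Microtubule Cytoskeleton Dye, MitoTracker Red and Annexin V Alexa Fluor 680. They were imaged on a CQ1 microscope at 37°C and 5% CO2 after compound addition. Using CellPathfinder machine-learning gating, cells were split into Hoechst high-intensity objects or normal cells, normal cells into healthy, pyknosed or fragmented nuclei, and pyknosed cells into mitotic or apoptotic; tubulin, mitochondrial-mass and membrane-permeability phenotypes are per cents of healthy-nucleus cells.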

[1] = 12 h, 1 µM, compound concentration 1 uM, replicate 1
[2] = 12 h, 1 µM, compound concentration 1 uM, replicate 2
[3] = 12 h, 10 µM, compound concentration 10 uM, replicate 1
[4] = 12 h, 10 µM, compound concentration 10 uM, replicate 2
[5] = 24 h, 1 µM, compound concentration 1 uM, replicate 1
[6] = 24 h, 1 µM, compound concentration 1 uM, replicate 2
[7] = 24 h, 10 µM, compound concentration 10 uM, replicate 1
[8] = 24 h, 10 µM, compound concentration 10 uM, replicate 2
[9] = 48 h, 1 µM, compound concentration 1 uM, replicate 1
[10] = 48 h, 1 µM, compound concentration 1 uM, replicate 2
[11] = 48 h, 10 µM, compound concentration 10 uM, replicate 1
[12] = 48 h, 10 µM, compound concentration 10 uM, replicate 2

COc1cc2ncn(-c3cc(OCc4ccccc4C(F)(F)F)c(C(N)=O)s3)c2cc1OC [GW843682X]
Population Apoptotic (%) [1]: 54%
Population Fragmented Nuclei (%) [1]: 15%
Population Healthy Nuclei (%) [1]: 78%
Population Hoechst High Intensity Objects (%) [1]: 7%
Population Membrane Permeable-Phenotype (%) [1]: 12%
Population Mitochondria Different-Phenotype (%) [1]: 17%
Population Mitotic Cells (%) [1]: 45%
Population Normal (%) [1]: 92%
Population Pyknosed Nuclei (%) [1]: 6%
Population Tubulin-Different-Phenotype (%) [1]: 28%
Total Cell Count [1]: 170
Population Apoptotic (%) [2]: 50%
Population Fragmented Nuclei (%) [2]: 9%
Population Healthy Nuclei (%) [2]: 80%
Population Hoechst High Intensity Objects (%) [2]: 10%
Population Mitochondria Different-Phenotype (%) [2]: 10%
Population Mitotic Cells (%) [2]: 50%
Population Normal (%) [2]: 89%
Population Pyknosed Nuclei (%) [2]: 9%
Population Tubulin-Different-Phenotype (%) [2]: 20%
Total Cell Count [2]: 83
Population Apoptotic (%) [3]: 54%
Population Fragmented Nuclei (%) [3]: 12%
Population Healthy Nuclei (%) [3]: 71%
Population Hoechst High Intensity Objects (%) [3]: 13%
Population Membrane Permeable-Phenotype (%) [3]: 28%
Population Mitochondria Different-Phenotype (%) [3]: 83%
Population Mitotic Cells (%) [3]: 45%
Population Normal (%) [3]: 86%
Population Pyknosed Nuclei (%) [3]: 15%
Population Tubulin-Different-Phenotype (%) [3]: 97%
Total Cell Count [3]: 185
Population Apoptotic (%) [4]: 50%
Population Fragmented Nuclei (%) [4]: 13%
Population Healthy Nuclei (%) [4]: 75%
Population Hoechst High Intensity Objects (%) [4]: 6%
Population Membrane Permeable-Phenotype (%) [4]: 25%
Population Mitochondria Different-Phenotype (%) [4]: 88%
Population Mitotic Cells (%) [4]: 50%
Population Normal (%) [4]: 93%
Population Pyknosed Nuclei (%) [4]: 11%
Population Tubulin-Different-Phenotype (%) [4]: 98%
Total Cell Count [4]: 68
Population Apoptotic (%) [5]: 62%
Population Fragmented Nuclei (%) [5]: 14%
Population Healthy Nuclei (%) [5]: 76%
Population Hoechst High Intensity Objects (%) [5]: 3%
Population Mitochondria Different-Phenotype (%) [5]: 22%
Population Mitotic Cells (%) [5]: 37%
Population Normal (%) [5]: 96%
Population Pyknosed Nuclei (%) [5]: 8%
Population Tubulin-Different-Phenotype (%) [5]: 20%
Total Cell Count [5]: 166
Population Apoptotic (%) [6]: 55%
Population Fragmented Nuclei (%) [6]: 11%
Population Healthy Nuclei (%) [6]: 74%
Population Hoechst High Intensity Objects (%) [6]: 5%
Population Membrane Permeable-Phenotype (%) [6]: 10%
Population Mitochondria Different-Phenotype (%) [6]: 19%
Population Mitotic Cells (%) [6]: 44%
Population Normal (%) [6]: 94%
Population Pyknosed Nuclei (%) [6]: 14%
Population Tubulin-Different-Phenotype (%) [6]: 17%
Total Cell Count [6]: 85
Population Apoptotic (%) [7]: 51%
Population Fragmented Nuclei (%) [7]: 14%
Population Healthy Nuclei (%) [7]: 66%
Population Hoechst High Intensity Objects (%) [7]: 9%
Population Membrane Permeable-Phenotype (%) [7]: 42%
Population Mitochondria Different-Phenotype (%) [7]: 90%
Population Mitotic Cells (%) [7]: 48%
Population Normal (%) [7]: 90%
Population Pyknosed Nuclei (%) [7]: 18%
Population Tubulin-Different-Phenotype (%) [7]: 98%
Total Cell Count [7]: 190
Population Apoptotic (%) [8]: 50%
Population Fragmented Nuclei (%) [8]: 13%
Population Healthy Nuclei (%) [8]: 69%
Population Membrane Permeable-Phenotype (%) [8]: 41%
Population Mitochondria Different-Phenotype (%) [8]: 91%
Population Mitotic Cells (%) [8]: 50%
Population Pyknosed Nuclei (%) [8]: 17%
Population Tubulin-Different-Phenotype (%) [8]: 97%
Total Cell Count [8]: 67
Population Apoptotic (%) [9]: 71%
Population Fragmented Nuclei (%) [9]: 16%
Population Healthy Nuclei (%) [9]: 66%
Population Hoechst High Intensity Objects (%) [9]: 8%
Population Membrane Permeable-Phenotype (%) [9]: 16%
Population Mitochondria Different-Phenotype (%) [9]: 33%
Population Mitotic Cells (%) [9]: 28%
Population Normal (%) [9]: 91%
Population Pyknosed Nuclei (%) [9]: 16%
Population Tubulin-Different-Phenotype (%) [9]: 18%
Total Cell Count [9]: 160
Population Apoptotic (%) [10]: 62%
Population Fragmented Nuclei (%) [10]: 9%
Population Healthy Nuclei (%) [10]: 79%
Population Hoechst High Intensity Objects (%) [10]: 6%
Population Membrane Permeable-Phenotype (%) [10]: 27%
Population Mitochondria Different-Phenotype (%) [10]: 37%
Population Mitotic Cells (%) [10]: 37%
Population Normal (%) [10]: 93%
Population Pyknosed Nuclei (%) [10]: 10%
Population Tubulin-Different-Phenotype (%) [10]: 34%
Total Cell Count [10]: 91
Population Apoptotic (%) [11]: 78%
Population Fragmented Nuclei (%) [11]: 17%
Population Healthy Nuclei (%) [11]: 53%
Population Hoechst High Intensity Objects (%) [11]: 9%
Population Membrane Permeable-Phenotype (%) [11]: 71%
Population Mitochondria Different-Phenotype (%) [11]: 93%
Population Mitotic Cells (%) [11]: 21%
Population Normal (%) [11]: 90%
Population Pyknosed Nuclei (%) [11]: 29%
Population Tubulin-Different-Phenotype (%) [11]: 97%
Total Cell Count [11]: 187
Population Apoptotic (%) [12]: 71%
Population Fragmented Nuclei (%) [12]: 18%
Population Healthy Nuclei (%) [12]: 62%
Population Hoechst High Intensity Objects (%) [12]: 6%
Population Membrane Permeable-Phenotype (%) [12]: 68%
Population Mitochondria Different-Phenotype (%) [12]: 88%
Population Mitotic Cells (%) [12]: 28%
Population Normal (%) [12]: 93%
Population Pyknosed Nuclei (%) [12]: 19%
Total Cell Count [12]: 78
